From ChEMBL document CHEMBL1781992, “A novel monocarbonyl analogue of curcumin, (1E,4E)-1,5-bis(2,3-dimethoxyphenyl)penta-1,4-dien-3-one, induced cancer cell H460 apoptosis via activation of endoplasmic reticulum stress signaling pathway” (J Med Chem, 2011)
Active and inactive are the calls of the source. The rule behind the calls is not given here.

What was measured:
NCI-H460 [1] = experiment: Induction of CHOP expression in human NCI-H460 cells at 15 to 20 uM after 24 hrs by Western blot analysis; format: functional, cell-based
Procedure, shortened: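 H460 cells treated for 24 h at the indicated concentrations; whole-cell lysates probed for CHOP by Western blot, with actin as loading control.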

NCI-H460 [2] = experiment: Induction of GRP78 protein expression in human NCI-H460 cells at 5 to 20 uM after 3 hrs by Western blot analysis; format: functional, cell-based
Procedure, shortened: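 H460 cells treated for 3 h; GRP78 protein detected by Western blot with actin as loading control.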

NCI-H460 [3] = experiment: Induction of apoptosis in human NCI-H460 cells assessed as viable cells at 10 uM after 6 hrs by annexinV-propidium iodide staining based flow cytometric analysis relative to control; format: functional; details: NCI-H460, 6 h, read-out: Activity
Procedure, shortened: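 H460 cells plated for 6 h, then treated with 5, 10 or 20 μM. Cells washed, trypsin-EDTA detached and resuspended in PBS, then stained with annexin V and propidium iodide plus RNase and 0.1% Triton X-100 for 30 min at 37 °C before flow cytometry. Figure legend gives 6 h incubation.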

COc1cccc(/C=C/C(=O)/C=C/c2cccc(OC)c2OC)c1OC
Activity (NCI-H460 [1]): Active | Activity (NCI-H460 [2]): Active | viability at 10 µM (NCI-H460 [3]): 72.5%
